Consider 24 molecules from article PMC11101930 (International Journal for Parasitology: Drugs and Drug …, 2024).

As a reminder, the pEC50 is the EC50 on a negative log10 scale, so that one unit is a factor of ten. The half-life is the time in which the quantity being followed falls by half. A low value points to fast loss.

pEC50: −log10 of the molar value. Structures can show the parent of a compound that is named as a salt. Where two headings read alike, the source gives them in different places.

In one series the test system is adult S. mansoni. The series is described as follows: In vitro screening of adult S. mansoni worms, visual viability scoring. In kind it is cell-based. The note with it: Schistosoma mansoni, 72 h, read-out: Adult S. mansoni EC50. A digest of the protocol: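 Adult worms were recovered from mouse mesenteric veins at day 49 post-infection and held in RPMI 1640 with 5% FCS and antibiotics at 37 °C, 5% CO2. Two worm pairs per well were exposed to 40, 30, 20, 10, 7.5, 5, 2.5 or 1 μM test compound, with DMSO (<1%) as control. Viability was scored visually at 24 and 72 h (0–3, 0.5 steps). Duplicates, repeated once. Scores were normalized to vehicle, and EC50 came from a four-parameter sigmoid fit (two-parameter if not applicable).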

The test system of a further series is P. falciparum D6 strain. The series is described as follows: Antimalarial activity against P. falciparum D6 strain. The series is classed as cell-based, Plasmodium falciparum. The following applies: among the 11 compounds most active against adult S. mansoni.
Series [1] is described as follows: Metabolic stability assay in murine liver microsomes. In kind it is in vitro ADME. The following applies: for Microsomal stability t1/2: murine liver microsomes, 1 μM, 37 °C. Summed up:
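Test compound (1 μM) was incubated at 37 °C with mouse liver microsomes (0.5 mg/ml protein) in potassium phosphate buffer, pH 7.4, with 1.0 mM EDTA. Reactions were started with NADPH and quenched with ice-cold acetonitrile every 15 min up to 1 h. Depletion was followed by LC-MS/MS (ESI+, C18) against internal standards. A first-order exponential decay fit gave t1/2, and CLint was derived assuming hepatic blood flow of 90 ml/min/kg.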
Background: Liver microsomes are a subcellular fraction often used to study metabolism.

In series [2] the test system is newly transformed schistosomula (NTS). The experiment in a line: In vitro screening of newly transformed schistosomula. In kind it is cell-based, Schistosoma mansoni. The note with it: 72 h, read-out: NTS EC50. Summed up:
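Cercariae shed from Biomphalaria glabrata under light for 4 h were mechanically transformed and kept in M199 with 5% FCS, antibiotic mastermix and pen./strep. at 37 °C, 5% CO2. 40–50 larvae per well were exposed to 10, 7.5, 5, 3.75, 2.5, 1 or 0.25 μM test compound, with DMSO (<1%) as control. Viability was scored visually at 24 and 72 h (0–3, 0.5 steps), and the assay was repeated once. Scores were normalized to vehicle, and EC50 came from a four- or two-parameter sigmoid least-squares fit.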

Another series has as its system S. mansoni. The series is described as follows: In vivo efficacy study in S. mansoni-infected mice. Further details: species or system Schistosoma mansoni. The note with it: single oral gavage, 200 mg/kg (1) or 100 mg/kg (19); for Mean number of worms (SD): 21 days post-dosing. A digest of the protocol: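 Female NMRI mice (three weeks old, acclimatized one week) were each infected with 100 cercariae subcutaneously in the nuchal fold. At day 49 they received one oral gavage of test compound in Tween 80/ethanol (70:30, 10% of volume) plus tap water (sonicated, 35 °C); there were four mice per group and four untreated controls. Mice were killed 21 days post-dosing, and worms from mesenteric veins and liver were sexed, counted, and classed as dead or alive. Worm burden reduction was based on living worms versus controls, with a Kruskal-Wallis test.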

Consider `Cl.N#Cc1cc(C=NNC(=N)NN=Cc2ccc(F)c(C#N)c2)ccc1F` [Compound 1, 2,2’-Bis[(3-cyano-4-fluorophenyl)methylene]carbonimidic Dihydrazide Hydrochloride], for which, in the series on adult S. mansoni, the pEC50 is 5.26. The “Antimalarial activity in vitro and in vivo (ranking)” value in the series on P. falciparum D6 strain was “most potent antimalarial activity in vitro and in vivo”. The “Microsomal stability t1/2” value in series [1] was 3.1 h. Also, the negative-log EC50 (pEC50) in series [2] (Schistosoma mansoni) is 5.90. Besides, in the series with S. mansoni, the Tolerability in mice entry is listed as “well tolerated” and the “Mean number of worms (SD)” value is recorded as 24.3 (4.3). For `N=C(NN=Cc1ccc(C(F)(F)F)cc1)NN=Cc1ccc(C(F)(F)F)cc1` [Compound 12, 2,2’-Bis[(4-trifluoromethylphenyl)methylene]carbonimidic Dihydrazide Hydrochloride], in series [2] (Schistosoma mansoni), the pEC50 is 5.21. `N=C(NN=Cc1ccc(OC(F)(F)F)cc1)NN=Cc1ccc(OC(F)(F)F)cc1` [Compound 16, 2,2’-Bis[(4-trifluoromethoxyphenyl)methylene]carbonimidic Dihydrazide Hydrochloride]: the pEC50 in the series with adult S. mansoni was 5.09; in series [2] (Schistosoma mansoni) it was 5.48. On the same counts, the results for `N=C(NN=CCc1ccc(OC(F)(F)F)cc1)NN=CCc1ccc(OC(F)(F)F)cc1` [Compound 17, 2,2’-Bis[(4-trifluoromethoxyphenyl)ethylidene]carbonimidic Dihydrazide Hydrochloride] are 5.31 and 5.70. On the same counts, the results for `N=C(NN=Cc1ccc(OC(F)F)cc1)NN=Cc1ccc(OC(F)F)cc1` [Compound 18, 2,2’-Bis[(4-difluoromethoxyphenyl)methylene]carbonimidic Dihydrazide Hydrochloride] are 5.29 and 5.33. With `Cl.N=C(NN=CCc1ccc(OC(F)F)cc1)NN=CCc1ccc(OC(F)F)cc1` [Compound 19, 2,2’-Bis[(4-difluoromethoxyphenyl)ethylidene]carbonimidic Dihydrazide Hydrochloride], the pEC50 in the series on adult S. mansoni is 5.56. In addition, the pEC50 in series [2] (Schistosoma mansoni) was 5.55. In the series with S. mansoni, the Tolerability in mice result is recorded as “well tolerated” and the “Mean number of worms (SD)” value is reported as 28.3 (10.6). Take `Cl.N#Cc1cccc(C=NNC(=N)NN=Cc2cccc(C#N)c2)c1` [Compound 21, 2,2’-Bis[(3-cyanophenyl)methylene]carbonimidic Dihydrazide Hydrochloride]: the pEC50 with adult S. mansoni is 5.39; in series [2] (Schistosoma mansoni), 5.78. The “Microsomal stability t1/2” value in series [1] was 0.967 h. In the case of `N#Cc1cccc(CC=NNC(=N)NN=CCc2cccc(C#N)c2)c1` [Compound 23, 2,2’-Bis[(3-cyanophenyl)ethylidene]carbonimidic Dihydrazide Hydrochloride], the pEC50 in the series on adult S. mansoni is 5.57; in series [2] (Schistosoma mansoni), 5.95.

Take `N=C(NN=Cc1ccc(-c2ccccc2)cc1)NN=Cc1ccc(-c2ccccc2)cc1` [Compound 26, 2,2’-Bis[(4-diphenyl)methylene]carbonimidic Dihydrazide Hydrochloride]: the pEC50 in series [2] (four- (a) or two-parameter (b) sigmoid fit) was 5.35.

Turning to `N=C(NN=Cc1ccc([N+](=O)[O-])cc1)NN=Cc1ccc([N+](=O)[O-])cc1` [Compound 27, 2,2’-Bis[(4-nitrophenyl)methylene]carbonimidic Dihydrazide Hydrochloride], the pEC50 in series [2] (Schistosoma mansoni) is 5.24. On to `N=C(NN=Cc1ccc(N2CCOCC2)cc1)NN=Cc1ccc(N2CCOCC2)cc1` [Compound 33, 2,2’-Bis[(4-morpholinophenyl)methylene]carbonimidic Dihydrazide Hydrochloride], for which the negative-log EC50 (pEC50) was 5.19 in the series on adult S. mansoni and 5.61 in series [2] (Schistosoma mansoni). For the molecule `COc1cc(OC)c(CC=NNC(=N)NN=CCc2cc(Cl)c(OC)cc2OC)cc1Cl` [Compound 37, 2,2’-Bis[(2,4-dimethoxy-5-chlorophenyl)ethylidene]carbonimidic Dihydrazide Hydrochloride], the pEC50 in series [2] (Schistosoma mansoni) is 5.57. Consider `N=C(N/N=C/c1cccc([N+](=O)[O-])c1)N/N=C/c1cccc([N+](=O)[O-])c1` [Compound 49, N',2-bis((E)-3-nitrobenzylidene)hydrazine-1-carboximidhydrazide Hydrochloride], for which the negative logarithm of the EC50 (pEC50) with adult S. mansoni was 5.02; in series [2] (Schistosoma mansoni) it was 5.48. The like results for `N=C(N/N=C/c1cccc(-c2ccccc2)c1)N/N=C/c1cccc(-c2ccccc2)c1` [Compound 52, (E)-N'-((E)-[1,1'-biphenyl]-3-ylmethylene)-2-([1,1'-biphenyl]-3-ylmethylene)hydrazine-1-carboximidhydrazide Hydrochloride] were, in that order, 5.12 and 5.51. On to `N=C(N/N=C/c1ccc(-c2ccc(F)cc2)cc1)N/N=C/c1ccc(-c2ccc(F)cc2)cc1` [Compound 53, (E)-2-((4'-fluoro-[1,1'-biphenyl]-4-yl)methylene)-N'-((E)-(4'-fluoro-[1,1'-biphenyl]-4-yl)methylene)hydrazine-1-carboximidhydrazide Hydrochloride], for which, in series [2] (Schistosoma mansoni), the pEC50 is 5.47.

As to `N=C(N/N=C/c1ccc(Oc2ccccc2)cc1)N/N=C/c1ccc(Oc2ccccc2)cc1` [Compound 57, N',2-bis((E)-4-phenoxybenzylidene)hydrazine-1-carboximidhydrazide Hydrochloride], the negative logarithm of the EC50 (pEC50) with adult S. mansoni is 5.15; in series [2] (Schistosoma mansoni), 5.42.

Consider `N=C(N/N=C/c1ccc(Oc2ccc(F)cc2)cc1)N/N=C/c1ccc(Oc2ccc(F)cc2)cc1` [Compound 58, N',2-bis((E)-4-(4-fluorophenoxy)benzylidene)hydrazine-1-carboximidhydrazide Hydrochloride], for which the negative logarithm of the EC50 (pEC50) with adult S. mansoni was 5.07; in series [2] (Schistosoma mansoni), 5.35. On the same counts, the results for `N=C(N/N=C/c1ccc(Oc2ccc(Cl)cc2)cc1)N/N=C/c1ccc(Oc2ccc(Cl)cc2)cc1` [Compound 59, N',2-bis((E)-4-(4-chlorophenoxy)benzylidene)hydrazine-1-carboximidhydrazide Hydrochloride] are 5.26 and 5.57.

For `N=C(N/N=C/c1ccc2ccccc2n1)N/N=C/c1ccc2ccccc2n1` [Compound 62, (E)-N'-((E)-quinolin-2-ylmethylene)-2-(quinolin-2-ylmethylene)hydrazine-1-carboximidhydrazide Hydrochloride], the negative logarithm of the EC50 (pEC50) in the series with adult S. mansoni is 5.13; in series [2] (Schistosoma mansoni), 5.60. Turning to `N=C(N/N=C/c1cnc2ccccc2c1)N/N=C/c1cnc2ccccc2c1` [Compound 63, (E)-N'-((E)-quinolin-3-ylmethylene)-2-(quinolin-3-ylmethylene)hydrazine-1-carboximidhydrazide Hydrochloride], the pEC50 in series [2] (Schistosoma mansoni) is 6.19. On the same count and under the same terms, then `N=C(N/N=C/c1ccnc2ccccc12)N/N=C/c1ccnc2ccccc12` [Compound 64, (E)-N'-((E)-quinolin-4-ylmethylene)-2-(quinolin-4-ylmethylene)hydrazine-1-carboximidhydrazide Hydrochloride], with 5.80; and `N#Cc1cc(/C=N/NC(=N)N/N=C/c2ccc(Cl)c(C#N)c2)ccc1Cl` [Compound 71, N',2-bis((E)-4-chloro-3-cyanobenzylidene)hydrazine-1-carboximidhydrazide Hydrochloride], with 5.91. For `Cl.N#Cc1cc(/C=N/NC(=N)N/N=C/c2ccc(OC(F)(F)F)cc2)ccc1F` [Compound 77, N'-((E)-3-cyano-4-fluorobenzylidene)-2-((E)-4-(trifluoromethoxy)benzylidene)hydrazine-1-carboximidhydrazide Hydrochloride], the values for the pEC50 (in the series with adult S. mansoni; in series [2] (Schistosoma mansoni)) were 5.17 and 5.40, respectively. This molecule displayed a half-life at 1 μM in series [1] (mouse, liver microsomes, pH 7.4) of 4.66 h. On to `C#CCOc1ccc(/C=N/NC(=N)N/N=C/c2ccc(C(=O)c3ccccc3)cc2)cc1` [Compound 86, N'-((E)-4-benzoylbenzylidene)-2-((E)-4-(prop-2-yn-1-yloxy)benzylidene)hydrazine-1-carboximidhydrazide Hydrochloride], for which the pEC50 in series [2] (Schistosoma mansoni) is 5.35.
